Bioassay records (PubChem BioAssay)
Only some compounds are listed: those with a hit (about 2.3% of all), similar ones and a draw of the others.
TAAR1 agonist: human TAAR1 agonism | 360,000 tested, 0.99% active | CHO RD-HGA16 TAAR1, Fluo-8 calcium fluorescence; vehicle wells 0%, saturating PEA agonist 100% | activation, % at 3 µM | Q96RJ0;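 active = activation above the mean activation of all test compounds in the run plus 3 SD, cut at about 38% in these data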
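System: CHO-derived RD-HGA16 cells with stable Gα16 and human TAAR1 / Times: 17-24 h plating, Fluo-8 75 min 37 °C, 30 min RT / Technique: calcium-sensitive Fluo-8 signal, excitation 470-495, emission 515-575 nm / Measure: % activation relative to PEA EC100 response / Benchmarks: DMSO and PEA EC100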
V1aR counter: V1a receptor agonism, counter-screen for OXTR agonists. P37288. CHO-V1R cells, Fluo-8 calcium fluorescence, agonist mode; 0% DMSO, 100% 3 nM vasopressin. activation, % at 3 µM. 320,000 tested, 0.25% active. AID 2797;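 active = activation above the mean activation of all tested compounds plus 3 SD, per screening run, cut at about 20% in these data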;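 note: signal is peak over basal fluorescence ratio across a 100 second FLIPR read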
Target sequence (P37288 whole entry, looked up): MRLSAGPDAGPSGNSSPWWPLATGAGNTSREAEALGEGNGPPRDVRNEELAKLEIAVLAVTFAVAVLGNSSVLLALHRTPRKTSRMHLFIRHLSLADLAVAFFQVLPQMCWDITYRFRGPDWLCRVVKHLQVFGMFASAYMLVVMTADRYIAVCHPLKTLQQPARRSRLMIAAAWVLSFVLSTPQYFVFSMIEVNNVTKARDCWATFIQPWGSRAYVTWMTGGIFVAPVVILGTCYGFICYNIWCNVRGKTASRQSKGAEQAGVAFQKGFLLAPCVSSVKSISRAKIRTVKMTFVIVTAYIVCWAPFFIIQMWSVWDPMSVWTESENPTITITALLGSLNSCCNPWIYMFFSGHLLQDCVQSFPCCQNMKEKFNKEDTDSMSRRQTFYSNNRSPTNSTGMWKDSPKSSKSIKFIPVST
OXTR agonist: human OXTR agonism | P30559 | CHO-OTR cells, Fluo-8 calcium fluorescence; normalized: DMSO 0%, oxytocin 100% | activation, % at 3 µM | 320,000 tested, 0.32% active | AID 2435;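 active = activation above the mean of all tested compounds plus 3 SD, cutoff set per screening run, cut at about 20% in these data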;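 note: peak over basal fluorescence ratio from a 100 s FLIPR kinetic read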
Target sequence (P30559 whole entry, looked up): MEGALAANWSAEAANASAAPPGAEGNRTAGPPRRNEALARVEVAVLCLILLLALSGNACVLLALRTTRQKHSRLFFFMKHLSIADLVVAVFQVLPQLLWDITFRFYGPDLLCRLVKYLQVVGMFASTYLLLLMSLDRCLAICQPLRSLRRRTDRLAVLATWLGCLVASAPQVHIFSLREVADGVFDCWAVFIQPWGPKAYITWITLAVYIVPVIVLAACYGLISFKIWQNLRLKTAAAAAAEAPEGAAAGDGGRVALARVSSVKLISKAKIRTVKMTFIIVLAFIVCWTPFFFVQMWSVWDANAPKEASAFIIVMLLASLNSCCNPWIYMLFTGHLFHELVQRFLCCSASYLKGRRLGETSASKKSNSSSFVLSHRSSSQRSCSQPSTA
TAAR1 antagonist: antagonists of human TAAR1. inhibition, % at 3 µM. CHO RD-HGA16 TAAR1, Fluo-8 calcium fluorescence, antagonist. Q96RJ0. 360,000 tested, 1.5% active;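 active = inhibition above a per-plate cutoff, the mean inhibition of test compounds on that plate plus 3 SD, cut at about 49% in these data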;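 note: 0% = DMSO plus EC80 beta-PEA response and 100% = DMSO alone without agonist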
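Material: CHO RD-HGA16 cells bearing hTAAR1; compound dosing: one-point dosing, 3 µM nominal final; schedule: dye loading 75 min at 37 °C, then 30 min room temperature; measured by: calcium fluorescence with Fluo-8; control set: vehicle and agonist controls; replication: n of 1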
OXTR potentiate: human OXTR potentiation; activation, % at 3 µM; AID 2445; CHO-OTR cells, Fluo-8 calcium fluorescence, potentiator mode; 0% = oxytocin EC15, 100% = EC100; 320,000 tested, 0.061% active; P30559;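 active = activation above that plate's cutoff, the mean activation of tested compounds plus 3 SD, cut at about 6.6% in these data, passing the limit was not always enough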;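 note: 100% uses oxytocin at 75 nM as the full agonist control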
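Replication – single well per compound, singlicate · Assay system – CHO cell line stably expressing human OTR · Timing – 6 min pre-incubation, 100 s read · Measure – normalized max/min fluorescence ratio, % activation · Doses – 3.0 µM, one dose · Detection – Fluo-8 calcium dye fluorescence · Probe or stimulus – oxytocin near EC15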
TAAR1 ag confirm: human TAAR1 agonism, confirmed; shares compounds with TAAR1 agonist; CHO RD-HGA16 TAAR1, Fluo-8 calcium fluorescence; scaled: DMSO 0%, maximal phenethylamine 100%; activation, % at 3 µM; 2,400 tested, 82% active; AID 651783;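 active = activation above a cutoff set at the run's mean compound activation plus 3 SD, cut at about 39% in these data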
Ga16 nonsel ag: nonselective agonism, TAAR1 counter-screen | shares compounds with TAAR1 agonist | CHO-Ga16 parental, Fluo-8 calcium fluorescence; normalized to maximal ATP response, DMSO zero | activation, % at 3 µM | 2,400 tested, 50% active | AID 651787;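 active = activation above the run cutoff, the mean activation over all tested wells plus 3 SD, cut at about 12% in these data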;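 note: 0% = DMSO wells and 100% = maximal ATP response on the peak over basal ratio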
TAAR1 desens: human TAAR1 agonist that also desensitizes the receptor. shares compounds with TAAR1 agonist. CHO RD-HGA16 hTAAR1, Fluo-8 calcium, beta-PEA response inhibition. inhibition, % at 3 µM. 2,400 tested, 46% active;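 active = inhibition above the run cutoff, the mean inhibition of all test compounds plus 3 SD, cut at about 49% in these data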;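 note: beta-PEA stimulus applied at its EC80; loss of beta-PEA calcium signal after compound pretreatment read as receptor desensitization; 0% = DMSO with beta-PEA at EC80 and 100% = DMSO alone without agonist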
Ga16 antag count: nonselective Ga16 antagonist in TAAR1 agonist counter-screen | shares compounds with TAAR1 agonist | CHO-Ga16 ATP-induced calcium, Fluo-8 fluorescence | inhibition, % at 3 µM | 2,400 tested, 39% active | AID 651952;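 active = inhibition above the plate's mean compound inhibition plus 3 SD, computed per plate, cut at about 22% in these data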;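 note: 0% = EC80 ATP with DMSO and 100% = DMSO wells without ATP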
Active calls of the source: *; · = not tested or not shown; + = active, no number.

SMILES | TAAR1 agonist | V1aR counter | OXTR agonist | TAAR1 antagonist | OXTR potentiate | TAAR1 ag confirm | Ga16 nonsel ag | TAAR1 desens | Ga16 antag count
O=C(Nc1ccc(F)cc1)C(CCc1ccccc1)N1CCN(C(=O)c2ccco2)CC1 (centres undefined) | 5.6 | · | · | 16.7 | · | · | · | · | ·
CCCCCCCCCCOC(=O)C[N+](C)(C)C/C=C(/C)Cl | 30.7 | 2.6 | 0.0 | -6.8 | -1.9 | · | · | · | ·
Cc1ccc(NCc2nnc(SCC(=O)c3ccc4c(c3)OCCO4)o2)c(C)c1 | 8.1 | 1.3 | 3.4 | 11.7 | -2.3 | · | · | · | ·
CC(=O)Nc1ccc(NC(=O)Nc2ccc3c(c2)N(C)C(=O)CS3)cc1 | 2.0 | 0.8 | -0.1 | 11.0 | -0.9 | · | · | · | ·
C[C@@H]1O[C@H](C2CCCC2)CC2=C1C(=O)OC(C)(C)O2 | 3.4 | · | · | 5.9 | · | · | · | · | ·
COc1ccc(NC(=O)c2cc(-c3cc(C)c(C)cc3O)n[nH]2)c(OC)c1 | 3.1 | 2.2 | -0.9 | -12.5 | -20.6 | · | · | · | ·
Clc1cccc(Cl)c1CSc1nnc(-c2ccncc2)s1 | 117.0* | 3.5 | 15.4 | 78.5* | -17.1 | 128.2* | 116.6* | 99.6* | 74.8*
CC(=O)Nc1ccc(N=Cc2c(O)c3ccccc3oc2=O)cc1 | -0.9 | · | · | 1.3 | · | · | · | · | ·
COC(=O)[C@@]1(Cc2ccc(F)cc2)[C@H]2c3cc(C(=O)N4CCCC4)n(CCc4ccccn4)c3C[C@H]2CN1C(=O)c1ccccc1 | 88.1* | 5.0 | 8.4 | 15.9 | 0.3 | 52.9* | 13.8* | 2.0 | 15.7
CC(NC(=O)c1ccccc1NC(=O)CN1CCN(c2ccccc2O)CC1)c1ccccc1 (centres undefined) | 25.1 | 2.0 | -1.1 | 35.9 | -3.5 | · | · | · | ·
COc1ccc(C2c3ccc(O)cc3Oc3ncn(CCN4CCOCC4)c(=N)c32)cc1OC (centres undefined) | -0.2 | 1.7 | 3.6 | -15.7 | -3.2 | · | · | · | ·
Cn1c2c(c(=O)n(C)c1=O)CN(Cc1ccccc1)CN2 | 2.7 | · | · | -15.9 | · | · | · | · | ·
CCNc1ccccc(-c2ccc3ccccc3n2)c1=O | -1.1 | 2.3 | 0.2 | 22.9 | 2.7 | · | · | · | ·
C[C@H](CO)N1C[C@H](C)[C@@H](CN(C)S(C)(=O)=O)Oc2ccc(NC(=O)Cn3cnnn3)cc2C1=O | 4.9 | 2.7 | 1.8 | -8.6 | 6.0 | · | · | · | ·
O=C(NC(=S)NNC(=O)c1ccco1)c1ccc(Br)cc1 | 94.3* | 7.3 | 10.9 | 27.0 | -7.1 | 92.1* | 72.0* | 35.9 | 32.3*
Cc1nc(NCCc2ccccc2)c2nnn(Cc3ccccc3Cl)c2n1 | 86.2* | 1.2 | -0.5 | 79.5* | -2.5 | 91.4* | 7.6 | 85.3* | 7.9
CN(C)c1ccc(-c2csc(C(O)c3ccc(F)cc3)n2)cc1 (centres undefined) | 76.8* | · | · | 90.8* | · | 90.1* | 59.4* | 97.9* | 73.4*
COc1nc(NC(C)(C)C)nc(Oc2ccc(=O)n(-c3ccccc3)n2)n1 | 18.1 | -0.5 | 0.2 | 4.9 | 1.5 | · | · | · | ·
S=C(Nc1cc(Cl)cc(Cl)c1)NC1CCN(Cc2ccccc2)CC1 | 64.4* | · | · | 19.8 | · | 57.6* | 32.0* | 53.2* | 45.9*
N=C(N)SCc1ccc(Cl)cc1Cl | 58.1* | 4.2 | 2.2 | 31.8 | -2.2 | 86.8* | 18.7* | 60.3* | 14.6
Cc1cc(Cn2nnc3ccccc32)c(O)c(C(C)(C)C)c1 | 22.3 | 5.2 | -1.6 | 1.9 | -17.0 | · | · | · | ·
Cc1c(C(=O)N2CCc3ccccc3C2)oc2ccc(S(=O)(=O)N3CC(C)CC(C)C3)cc12 (centres undefined) | · | 0.6 | -1.7 | · | -9.1 | · | 2.9 | · | 4.0
CCN(CC)C1=CC2=CC(=C(C#N)C#N)CCC2CC1 (centres undefined) | 999.8* | 750.5* | 807.3* | 109.2* | -20.8 | + | + | 106.4* | 103.0*
O[C@@H](Cc1ccccc1)[C@@H](/C=C/c1ccccc1)NCCc1ccccc1 | 53.4* | · | · | 36.5 | · | 90.1* | 18.4* | 48.4 | 23.6*
Cc1ccc(OCCN2C(=O)C(=O)c3cc(C)ccc32)cc1 | -3.2 | -1.8 | 0.0 | -18.0 | -2.7 | · | · | · | ·
SMILES | TAAR1 agonist | V1aR counter | OXTR agonist | TAAR1 antagonist | OXTR potentiate | TAAR1 ag confirm | Ga16 nonsel ag | TAAR1 desens | Ga16 antag count
O=C(O)c1ccc(-c2noc(-c3ccccc3C(F)(F)F)n2)cc1 | 81.9* | 6.8 | 13.8 | 14.0 | -2.7 | 28.2 | 19.9* | 19.5 | 23.7*
Cc1ccc(N2C(=O)c3cccc4c(N)ccc(c34)C2=O)c2cccnc12 | 230.2* | 139.2* | 132.9* | 79.2* | -33.6 | 105.3* | 126.2* | 61.4* | 68.5*
COc1ccc(CC(N)c2csc(Nc3cc(Oc4ccccc4)ncn3)n2)cc1 (centres undefined) | 55.6* | · | · | 34.7 | · | 58.3* | 31.5* | 52.1* | 42.2*
CCCC(C(=O)NCCC(C)C)N(Cc1ccccc1Cl)C(=O)c1snc(C(N)=O)c1N (centres undefined) | 0.5 | -1.3 | -2.5 | -18.2 | -6.8 | · | · | · | ·
Cc1ccc(NC(=O)c2cnccn2)c(C)c1 | 1.7 | -1.2 | -1.3 | -20.8 | -7.7 | · | · | · | ·
O=C(NCN1CCc2ccccc2C1)c1cnccn1 | 95.3* | 0.9 | 0.7 | 56.6* | 3.3 | 87.6* | -0.2 | 65.3* | 8.0
Cc1cc(/C=C2/SC(=O)NC2=O)c(C)n1-c1ccc(N2CCOCC2)cc1 | 53.8* | 14.2 | 8.4 | 27.9 | -11.0 | 60.0* | 38.0* | 29.8 | 24.1*
CNC(=O)N(O)C1N(/N=C/c2ccc(N(C)C)cc2)C(=S)SC1(C)C (centres undefined) | 0.3 | 1.8 | 0.8 | -1.1 | -5.7 | · | · | · | ·
CCCc1cc(=O)[nH]c(SCC(=O)c2ccc3c(c2)NC(=O)CO3)n1 | 53.6* | 0.7 | -0.2 | 4.8 | 0.3 | 4.5 | 6.8 | -2.3 | 5.5
Cc1ccc(CNCCCSc2ncccn2)cc1 | 7.8 | 0.5 | -0.9 | -15.3 | -6.5 | · | · | · | ·
CC1(C(=O)NS(=O)(=O)c2ccccc2)CCN1C(=O)Cc1cc(F)ccc1F (centres undefined) | 1.0 | · | · | -17.1 | · | · | · | · | ·
S=C1NCN(CC2CC2)CN1 | 2.1 | · | · | -9.6 | · | · | · | · | ·
Cc1nnc(SCC(=O)NC2CC2)n1-c1ccccc1 | 3.0 | 0.8 | -0.1 | -22.7 | -8.0 | · | · | · | ·
